Each structure is given as a SMILES string. Calls of active or inactive are those of the source. The rule behind the calls is not given here.

As usually defined, the EC50 is the concentration that produces a half-maximal response. The solubility is how much of the substance goes into solution per volume. A high value points to much dissolved substance.

The subject of series [1] is Plasmodium falciparum. Description: Antimalarial activity against pyrimethamine/chloroquine-resistant Plasmodium falciparum W2 infected in human type A-positive erythrocytes after 48 hrs by [3H]-hypoxanthine incorporation assay. In kind it is functional, cell-based. The gist of the method: (§1)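 Compound from 10.0 mM DMSO stock, diluted ≥1:400, then 11 concentrations in duplicate. Incubated at 37 °C under 90% N2/5% O2/5% CO2 for 48 h, then 3H-hypoxanthine added for 24 h more. CPM counted; EC50 by nonlinear regression.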

Series [2] has as its system Plasmodium berghei. Description: Antimalarial activity against blood stage form of GFP transfected Plasmodium berghei infected in mouse assessed as mouse survival day at 10 mg/kg, po administered on day 3, 4, 5 post infection by Thompson test. It is filed as functional.
Series [3] deals with Plasmodium berghei. Description: Antimalarial activity against blood stage form of GFP transfected Plasmodium berghei infected in mouse assessed as protection against parasitemia at 10 mg/kg, po administered on day 3, 4, 5 post infection measured on day 30 by Thompson test. It is filed as functional, organism-based. In a few lines:
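Modified Thompson model: mice inoculated ip with 2×10^6 P. berghei (GFP)-infected red blood cells, parasitemia near 1% by day 3. […] Animals followed for 30 days; survival to day 30 with parasitemia below 1% counted as cure.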

Series [4] deals with Plasmodium falciparum. Nature of the series: Antimalarial activity against mefloquine/chloroquine/atovaquone/pyrimethamine-resistant Plasmodium falciparum TM90-C2B infected in human type A-positive erythrocytes after 48 hrs by [3H]-hypoxanthine incorporation assay. It is filed as functional, cell-based. In a few lines:
as §1

The next series relates to J774. Description: Cytotoxicity against mouse J774 cells after 72 hrs by CellTiter-96 aqueous one solution cell proliferation assay. It is filed as cell-based. The conditions noted are these: J774, 72 h. In a few lines: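 Compounds from 10 µg/mL or 20 µM top concentration, 1:2 serial dilutions over 11 concentrations, 72 h at 37 °C, 5% CO2. MTS-type reagent added for 4 h, absorbance read at 490 nm. IC50 by nonlinear regression.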

Series [5] has as its system Plasmodium berghei. Nature of the series: Antimalarial activity against Plasmodium berghei infected in human HepG2 cells after 44 hrs by luciferase assay. The settings on record: HepG2, 44 h. In kind it is functional, cell-based. The gist of the method: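 HepG2 cells, 75000 per well, in DMEM with 10% FBS at 37 °C, 5% CO2. 5000 Pb luciferase sporozoites from dissected mosquito salivary glands added per well for 3 h, then washed three times with PBS. Serially diluted compound added in triplicate, 44 h at 37 °C. Cells lysed, luciferase substrate added, luminescence read.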

Series [6] concerns Plasmodium berghei. Description: Antimalarial activity against liver stage form of luciferase transfected Plasmodium berghei sporozoites infected in mouse assessed as inhibition of parasitemia at 25 mg/kg administered via oral gavage 1 hr post infection measured on day 9 by bioluminescence method relative to control. It is filed as functional.
The test system of series [7] is Plasmodium berghei. Nature of the series: Antimalarial activity against liver stage form of luciferase transfected Plasmodium berghei sporozoites infected in mouse assessed as protection against parasitemia at 100 mg/kg administered via oral gavage 1 hr post infection measured at 44 hrs by bioluminescence method. It is filed as functional, organism-based. In a few lines: (§2)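 Mice infected with luciferase-expressing P. berghei sporozoites, five per group. A single dose in PEG 400 was given orally by gavage (25, 50, 100 mg/kg) or subcutaneously (50 mg/kg) 1 h after infection. Infected untreated controls and a primaquine drug control were included. Whole-animal imaging was done 5 min after ip D-luciferin (100 mg/kg) under isoflurane, at 44 h and days 6, 9 and 13. Survival/cure followed to day 30.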

Series [8] has as its system Plasmodium berghei. Nature of the series: Antimalarial activity against liver stage form of luciferase transfected Plasmodium berghei sporozoites infected in mouse assessed as protection against parasitemia at 50 mg/kg, sc administered 1 hr post infection measured on day 30 by bioluminescence method. In kind it is functional, organism-based. In a few lines:
as §2

In series [9] the test system is Plasmodium berghei. Nature of the series: Antimalarial activity against liver stage form of luciferase transfected Plasmodium berghei sporozoites infected in mouse assessed as protection against parasitemia at 25 to 50 mg/kg administered via oral gavage 1 hr post infection measured on day 30 by bioluminescence method. In kind it is functional, organism-based. The gist of the method:
as §2

The subject of series [10] is Plasmodium berghei. Nature of the series: Antimalarial activity against liver stage form of luciferase transfected Plasmodium berghei sporozoites infected in mouse assessed as inhibition of parasitemia at 50 mg/kg, sc administered 1 hr post infection measured on day 9 by bioluminescence method relative to control. It is filed as functional.
The test system of series [11] is Plasmodium berghei. Nature of the series: Antimalarial activity against liver stage form of luciferase transfected Plasmodium berghei sporozoites infected in mouse assessed as protection against parasitemia at 100 mg/kg administered via oral gavage 1 hr post infection measured on day 6 to 13 by bioluminescence method. It is filed as functional, organism-based. In a few lines:
as §2

The subject of series [12] is Plasmodium berghei. Nature of the series: Antimalarial activity against liver stage form of luciferase transfected Plasmodium berghei sporozoites infected in mouse assessed as inhibition of parasitemia at 50 mg/kg administered via oral gavage 1 hr post infection measured on day 9 by bioluminescence method relative to control. It is filed as functional.
Series [13] relates to Plasmodium berghei. Description: Antimalarial activity against liver stage form of luciferase transfected Plasmodium berghei sporozoites infected in mouse assessed as protection against parasitemia at 50 mg/kg, sc administered 1 hr post infection measured at 44 hrs by bioluminescence method. In kind it is functional, organism-based. The gist of the method: as §2
The subject of series [14] is Plasmodium berghei. Description: Antimalarial activity against liver stage form of luciferase transfected Plasmodium berghei sporozoites infected in mouse assessed as protection against parasitemia at 50 mg/kg, sc administered 1 hr post infection measured on day 6 to 13 by bioluminescence method. In kind it is functional, organism-based. The gist of the method: as §2

A short description of series [15]: Aqueous solubility of compound at pH 6.5. In kind it is physicochemical.
The test system of series [16] is Plasmodium berghei. Nature of the series: Antimalarial activity against liver stage form of luciferase transfected Plasmodium berghei sporozoites infected in mouse assessed as protection against parasitemia at 25 to 100 mg/kg administered via oral gavage 1 hr post infection measured at 44 hrs by bioluminescence method. In kind it is functional, organism-based. In a few lines:
as §2

Series [17] concerns Plasmodium berghei. Nature of the series: Antimalarial activity against liver stage form of luciferase transfected Plasmodium berghei sporozoites infected in mouse assessed as protection against parasitemia at 100 mg/kg administered via oral gavage 1 hr post infection measured on day 30 by bioluminescence method. It is filed as functional, organism-based. The gist of the method: as §2

Series [18] has as its system Plasmodium berghei. Description: Antimalarial activity against liver stage form of luciferase transfected Plasmodium berghei sporozoites infected in mouse assessed as protection against parasitemia at 25 to 100 mg/kg administered via oral gavage 1 hr post infection measured on day 6 to 13 by bioluminescence method. In kind it is functional, organism-based. In a few lines:
as §2

For series [19], the system named is Plasmodium berghei. Description: Antimalarial activity against liver stage form of luciferase transfected Plasmodium berghei sporozoites infected in mouse assessed as inhibition of parasitemia at 100 mg/kg administered via oral gavage 1 hr post infection measured on day 9 by bioluminescence method relative to control. In kind it is functional.
In series [20] the test system is Plasmodium berghei. Description: animal or person. The settings on record: in Mus musculus, po, read-out: INH.

Regarding `COC(=O)c1c[nH]c2cc(CN3CCN(c4ccc(C(F)(F)F)cc4)CC3)ccc2c1=O`, the EC50 amounted to 0.32 nM in the series with Plasmodium falciparum [1], 120 nM in the series with Plasmodium falciparum [4], 11000 nM with J774 and 16 nM in the series on Plasmodium berghei [5]. The Survival entry in the series on Plasmodium berghei [2] is listed as “<=21 day”. Moreover, in the series with Plasmodium berghei [3], the result was inactive.

Turning to `COC(=O)c1c[nH]c2cc(CN3CCN(Cc4ccc(OC)cc4)CC3)ccc2c1=O`, the EC50 was 2.5 nM in the series on Plasmodium falciparum [1], 800 nM in the series on Plasmodium falciparum [4] and 83 nM with Plasmodium berghei [5]. Also, the inhibition in vivo at 25 mg/kg with Plasmodium berghei [6] stood at 49.1%. The result in the series with Plasmodium berghei [7], in the series on Plasmodium berghei [9] and in the series with Plasmodium berghei [11] was Active. In the series with Plasmodium berghei [8], the result was inactive. Further, the inhibition in vivo at 50 mg/kg in the series with Plasmodium berghei [10] amounted to 20.1%.

Regarding `COc1cc(NC(C)CCCN)c2ncccc2c1` (configuration not stated) [PRIMAQUINE], in the series on Plasmodium berghei [12], the inhibition in vivo at 50 mg/kg is above 99%.

As to `COC(=O)c1c[nH]c2cc(CN3CCN(c4ccc(F)cc4)CC3)c(C)cc2c1=O`, the EC50 with Plasmodium falciparum [1] came to 0.84 nM; in the series on Plasmodium falciparum [4], 350 nM; with J774 it was 16000 nM; in the series with Plasmodium berghei [5], 2.6 nM. Besides, in the series on Plasmodium berghei [2], the Survival result was “<=21 day”.

For the molecule `COC(=O)c1c[nH]c2cc(CN3CCN(c4ccccc4)CC3)ccc2c1=O`, the results for the inhibition in vivo at 50 mg/kg in the series on Plasmodium berghei [12] and in the series on Plasmodium berghei [10] were 85.1% and above 99%, respectively. Besides, the EC50 is 1.3 nM in the series with Plasmodium falciparum [1], 480 nM in the series with Plasmodium falciparum [4] and 4.7 nM with Plasmodium berghei [5]. Moreover, the inhibition in vivo at 25 mg/kg in the series with Plasmodium berghei [6] is 65.3%. For the same molecule, the outcome in the series with Plasmodium berghei [13], in the series on Plasmodium berghei [14], in the series with Plasmodium berghei [16], in the series with Plasmodium berghei [17] and in the series on Plasmodium berghei [18] was Active. In addition, in series [15], the solubility is at least 80 µM. Besides, in the series on Plasmodium berghei [19], the inhibition in vivo at 100 mg/kg is above 99%.

In the case of `COC(=O)c1c[nH]c2cc(CN3CCN(c4ccc(F)cc4)CC3)ccc2c1=O`, the EC50 with Plasmodium falciparum [1] is 1.8 nM; in the series with Plasmodium falciparum [4] it was 130 nM; in the series on J774, 2000 nM; in the series with Plasmodium berghei [5], 1.1 nM. The Survival result in the series with Plasmodium berghei [2] is given as “<=21 day”. The result in the series with Plasmodium berghei [3] was inactive.

As for `Cc1[nH]c2cc(CN3CCN(c4ccc(F)cc4)CC3)ccc2c(=O)c1Cl`, the EC50 is 39 nM in the series on Plasmodium falciparum [1], 52 nM with Plasmodium falciparum [4] and above 20000 nM in the series with J774. Moreover, the Survival entry in the series with Plasmodium berghei [2] is “<=13 day”. Further, in the series on Plasmodium berghei [3], the outcome was inactive. For the same molecule, the inhibition in vivo at 10 mg/kg with Plasmodium berghei [20] worked out at 11%.

`O=c1c(Br)c[nH]c2cc(CN3CCN(c4ccc(F)cc4)CC3)ccc12`: the EC50 in the series with Plasmodium falciparum [1] is 810 nM; in the series with Plasmodium falciparum [4], above 2000 nM; in the series on J774, above 20000 nM; in the series with Plasmodium berghei [5], 0.86 nM. Besides, the Survival result with Plasmodium berghei [2] is reported as “<=13 day”. In the series on Plasmodium berghei [3], the result was inactive. Moreover, in the series on Plasmodium berghei [20], the inhibition in vivo at 10 mg/kg is 33%.

Take `Cc1[nH]c2cc(CN3CCN(c4ccc(F)cc4)CC3)ccc2c(=O)c1Br`: the Survival result in the series on Plasmodium berghei [2] was “<=13 day”. In the series on Plasmodium berghei [3], the result was inactive. Also, the EC50 was 26 nM with Plasmodium falciparum [4] and above 20000 nM with J774.

(Values after ChEMBL document CHEMBL4052822, “Design and Synthesis of Orally Bioavailable Piperazine Substituted 4(1H)-Quinolones with Potent Antimalarial Activity: Structure-Activity and Structure-Property Relationship Studies” (J Med Chem, 2018).)
